Source: ChEMBL document CHEMBL3808312, “Bioactive Constituents of Glycyrrhiza uralensis (Licorice): Discovery of the Effective Components of a Traditional Herbal Medicine” (J Nat Prod, 2016)
Active and inactive are the calls of the source. The rule behind the calls is not given here.

Columns and labels:
SW480 [1] = assay: Cytotoxicity against human SW480 cells assessed as reduction in cell viability after 24 hrs by MTS assay; assay type: functional, cell-based; conditions: SW480, 24 h
Summary of the method: (§1)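 Cells seeded at 5 × 10^3/well and cultured overnight, then exposed to compounds for 24 h. Viability read by MTS. Media: SW480 in RPMI1640, A549 in DMEM, MCF7 in MEM. […] Irinotecan positive control.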

MCF7 [2] = assay: Cytotoxicity against human MCF7 cells assessed as reduction in cell viability after 24 hrs by MTS assay; assay type: functional, cell-based; conditions: MCF7, 24 h; summary of the method: as §1
HepG2 [3] = assay: Cytotoxicity against human HepG2 cells assessed as reduction in cell viability after 24 hrs by MTS assay; assay type: functional, cell-based; conditions: HepG2, 24 h; summary of the method: as §1
Acetylcholinesterase [4] = target: T1, Acetylcholinesterase (Homo sapiens, UniProt P22303); assay: Inhibition AChE (unknown origin) using ATCI as substrate assessed as hydrolysis of ATCI at 25 uM measured every 1 min for 10 times
Summary of the method: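 Commercial AChE (added as 0.025 U/mL solution) in Tris-HCl (30 mM, pH 8.0) with DTNB (added as 0.26 mM) and ATCI substrate (added as 0.2 mM); 200 μL mixture at room temperature. Thiocholine release read at 405 nm every min, 10 reads; linear slope taken as rate. Screening at 25 μM; galanthamine positive control.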

A549 [5] = assay: Cytotoxicity against human A549 cells assessed as reduction in cell viability after 24 hrs by MTS assay; assay type: functional, cell-based; conditions: A549, 24 h; summary of the method: as §1
[6] = target: T2, Tyrosine-protein phosphatase non-receptor type 1 (Homo sapiens) (UniProt P18031); assay: Inhibition of recombinant human PTP1B assessed as hydrolysis of p-nitrophenyl phosphate at 25 uM after 30 mins relative to control
T2 sequence (whole entry): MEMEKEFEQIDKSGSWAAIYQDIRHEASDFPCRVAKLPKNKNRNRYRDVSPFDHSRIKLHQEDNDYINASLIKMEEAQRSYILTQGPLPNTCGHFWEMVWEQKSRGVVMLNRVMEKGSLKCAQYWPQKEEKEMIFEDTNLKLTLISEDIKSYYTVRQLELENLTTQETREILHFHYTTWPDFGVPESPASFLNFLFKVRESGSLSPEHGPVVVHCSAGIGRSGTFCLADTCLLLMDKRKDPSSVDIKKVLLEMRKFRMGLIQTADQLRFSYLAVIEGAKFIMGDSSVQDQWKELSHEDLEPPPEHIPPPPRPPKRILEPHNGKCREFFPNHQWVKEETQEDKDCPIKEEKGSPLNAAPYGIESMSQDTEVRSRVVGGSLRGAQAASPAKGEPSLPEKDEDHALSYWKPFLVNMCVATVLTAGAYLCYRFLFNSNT

MDCK = assay: Cytotoxicity against MDCK cells after 36 hrs; assay type: cell-based, Canis lupus familiaris; conditions: dog
[7] = target: T3, Tyrosine-protein phosphatase non-receptor type 1 (Homo sapiens, UniProt P18031); assay: Inhibition of recombinant human PTP1B assessed as hydrolysis of p-nitrophenyl phosphate
T3 sequence (P18031 whole entry): T2 sequence (whole entry)

[8] = target: T4, Tyrosinase (Homo sapiens) (UniProt P14679); assay: Inhibition of tyrosinase (unknown origin) using L-tyrosine as substrate assessed as oxidation of L-tyrosine at 20 uM after 15 mins
T4 sequence (whole entry): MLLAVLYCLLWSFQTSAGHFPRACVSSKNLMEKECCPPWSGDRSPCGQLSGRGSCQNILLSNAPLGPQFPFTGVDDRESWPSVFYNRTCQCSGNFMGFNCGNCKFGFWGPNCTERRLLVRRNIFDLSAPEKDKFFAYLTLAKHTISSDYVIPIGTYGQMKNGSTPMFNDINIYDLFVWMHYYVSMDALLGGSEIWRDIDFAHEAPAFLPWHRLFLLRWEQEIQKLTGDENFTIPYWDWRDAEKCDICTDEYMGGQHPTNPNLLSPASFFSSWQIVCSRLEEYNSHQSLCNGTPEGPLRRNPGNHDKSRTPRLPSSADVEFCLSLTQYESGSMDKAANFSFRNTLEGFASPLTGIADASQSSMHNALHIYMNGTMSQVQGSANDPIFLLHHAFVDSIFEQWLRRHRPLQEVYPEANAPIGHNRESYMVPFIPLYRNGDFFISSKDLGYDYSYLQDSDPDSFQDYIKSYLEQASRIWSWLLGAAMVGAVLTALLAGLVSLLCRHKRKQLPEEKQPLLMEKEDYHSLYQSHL
Summary of the method: (§2)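 Tyrosinase at 333 U/mL (stock) in 45 mM sodium phosphate, pH 6.6, with 2 mM L-tyrosine (stock). Incubated 37 °C for 15 min; oxidation read at 492 nm. Screened at 20 μM; dose-response for IC50. Glyasperin C positive control.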

Tyrosinase = target: T5, Tyrosinase (Homo sapiens, UniProt P14679); assay: Inhibition of tyrosinase (unknown origin) using L-tyrosine as substrate assessed as oxidation of L-tyrosine after 15 mins; summary of the method: as §2
T5 sequence (P14679 whole entry): T4 sequence (whole entry)

[9] = target: T2, Tyrosine-protein phosphatase non-receptor type 1 (Homo sapiens); conditions: 5 uM
RAW264.7 [10] = assay: Antiinflammatory activity in mouse RAW264.7 cells assessed as inhibition of LPS-induced nitric oxide production after 24 hrs by Griess assay; assay type: functional, cell-based; conditions: RAW264.7, 24 h
Summary of the method: (§3)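 RAW264.7 cells plated at 1.2 × 10^5/well in RPMI1640 and co-treated with compound and 1 μg/mL LPS for 24 h. Nitrite in medium read with Griess reagent (sulfanilamide/naphthylethylenediamine, phosphoric acid) after 15 min at 37 °C, absorbance 540 nm. […] Curcumin positive control.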

RAW264.7 [11] = assay: Antiinflammatory activity in mouse RAW264.7 cells assessed as inhibition of LPS-induced nitric oxide production at 10 uM after 24 hrs by Griess assay; assay type: functional; conditions: RAW264.7, 24 h; summary of the method: as §3
[12] = target: T6, Nuclear factor erythroid 2-related factor 2 (Homo sapiens) (UniProt Q16236); assay: Activation of NRF2 transcription in human HepG2C8 cells at 10 uM after 6 hrs by luciferase reporter gene assay relative to control; assay type: cell-based
T6 sequence (whole entry): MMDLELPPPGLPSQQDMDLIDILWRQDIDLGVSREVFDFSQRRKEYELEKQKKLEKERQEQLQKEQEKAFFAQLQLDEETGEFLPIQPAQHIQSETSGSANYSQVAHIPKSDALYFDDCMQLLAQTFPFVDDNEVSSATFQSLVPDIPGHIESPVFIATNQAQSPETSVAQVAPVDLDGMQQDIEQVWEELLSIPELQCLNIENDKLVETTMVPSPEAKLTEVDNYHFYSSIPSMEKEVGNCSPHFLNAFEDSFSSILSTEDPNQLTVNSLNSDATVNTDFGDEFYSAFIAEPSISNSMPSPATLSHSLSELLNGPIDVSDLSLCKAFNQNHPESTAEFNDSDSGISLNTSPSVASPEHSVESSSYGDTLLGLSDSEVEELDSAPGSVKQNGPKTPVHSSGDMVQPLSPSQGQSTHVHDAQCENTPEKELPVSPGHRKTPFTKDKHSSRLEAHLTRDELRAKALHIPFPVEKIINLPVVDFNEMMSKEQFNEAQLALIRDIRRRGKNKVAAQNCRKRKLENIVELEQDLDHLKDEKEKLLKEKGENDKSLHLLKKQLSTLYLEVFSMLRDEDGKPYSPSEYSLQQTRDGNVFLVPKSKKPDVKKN
Summary of the method: (§4)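 Luciferase reporter in HepG2C8 cells, which are HepG2 stably transfected with an Nrf2 luciferase reporter and grown in MEM. Screened at 10 μM, with dose-response over 2.5−40 μM. Activity expressed as fold of control. tBHQ positive control.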

Influenza A virus = assay: Antiviral activity against Influenza A virus A/WSN/33(H1N1) infected in MDCK cells at 100 uM preincubated with virus for 15 mins followed by cells addition measured at 36 hrs post infection; assay type: functional, A/WSN/1933(H1N1)
Summary of the method: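 MDCK canine kidney cells grown in DMEM and infected with influenza A/WSN/33 (H1N1). Compounds screened at 100 μM. Oseltamivir phosphate served as the positive control.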

Acetylcholinesterase [13] = target: T1, Acetylcholinesterase; assay: Inhibition AChE (unknown origin) using ATCI as substrate assessed as hydrolysis of ATCI after 10 mins measured every 1 min for 10 times
MCF7 [14] = assay: Cytotoxicity against human MCF7 cells assessed as reduction in cell viability at 10 uM after 24 hrs by MTS assay; assay type: functional
Summary of the method: (§5)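 Cells seeded at 5 × 10^3/well and cultured overnight, then exposed to compounds for 24 h. Viability read by MTS. Media: SW480 in RPMI1640, A549 in DMEM, MCF7 in MEM. Irinotecan positive control.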

A549 [15] = assay: Cytotoxicity against human A549 cells assessed as reduction in cell viability at 10 uM after 24 hrs by MTS assay; assay type: functional; summary of the method: as §5
SW480 [16] = assay: Cytotoxicity against human SW480 cells assessed as reduction in cell viability at 10 uM after 24 hrs by MTS assay; assay type: functional; summary of the method: as §5
HepG2 [17] = assay: Cytotoxicity against human HepG2 cells assessed as reduction in cell viability at 10 uM after 24 hrs by MTS assay; assay type: functional
[18] = target: T6, Nuclear factor erythroid 2-related factor 2 (Homo sapiens); assay: Inhibition of NRF2 transcription in human HepG2C8 cells at 10 uM after 6 hrs by luciferase reporter gene assay relative to control; assay type: cell-based; summary of the method: as §4
[19] = target: T6, Nuclear factor erythroid 2-related factor 2 (Homo sapiens); assay: Activation of NRF2 transcription in human HepG2C8 cells at 100 uM after 6 hrs by luciferase reporter gene assay relative to control; assay type: cell-based
[20] = target: T6, Nuclear factor erythroid 2-related factor 2 (Homo sapiens); assay: Activation of NRF2 transcription in human HepG2C8 cells after 6 hrs by luciferase reporter gene assay; assay type: cell-based; summary of the method: as §4
HepG2 [21] = assay: Toxicity in human HepG2 cells at 20 to 40 uM; assay type: cell-based; conditions: hepg2, 40 µM
RAW264.7 [22] = assay: Antiinflammatory activity in mouse RAW264.7 cells assessed as inhibition of LPS-induced nitric oxide production at 20 uM after 24 hrs by Griess assay; assay type: functional; conditions: RAW264.7, 24 h; summary of the method: as §3

T1 sequence (P22303 whole entry): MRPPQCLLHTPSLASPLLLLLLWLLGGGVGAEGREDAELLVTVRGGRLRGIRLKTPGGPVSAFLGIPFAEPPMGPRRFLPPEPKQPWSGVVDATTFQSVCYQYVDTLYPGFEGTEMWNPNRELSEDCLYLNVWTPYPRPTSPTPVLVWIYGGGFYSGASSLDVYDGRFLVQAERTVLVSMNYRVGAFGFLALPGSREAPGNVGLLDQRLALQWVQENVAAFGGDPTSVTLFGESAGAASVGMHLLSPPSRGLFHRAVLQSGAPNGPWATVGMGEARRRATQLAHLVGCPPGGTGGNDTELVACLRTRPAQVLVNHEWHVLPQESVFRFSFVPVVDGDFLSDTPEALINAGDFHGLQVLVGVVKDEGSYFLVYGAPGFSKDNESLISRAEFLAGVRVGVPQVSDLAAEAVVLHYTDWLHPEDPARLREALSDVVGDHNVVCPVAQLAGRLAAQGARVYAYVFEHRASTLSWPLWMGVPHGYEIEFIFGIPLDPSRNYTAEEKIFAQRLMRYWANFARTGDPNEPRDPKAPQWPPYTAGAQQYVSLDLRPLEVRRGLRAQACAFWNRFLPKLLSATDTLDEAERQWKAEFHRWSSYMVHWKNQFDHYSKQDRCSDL

CC(C)=CCc1c(O)ccc(-c2coc3cc(O)c(CC=C(C)C)c(O)c3c2=O)c1O
IC50 (SW480 [1]): 6.4 µM
IC50 (MCF7 [2]): 6 µM
IC50 (HepG2 [3]): 1.1 µM
inhibition (Acetylcholinesterase [4]): 71%
IC50 (A549 [5]): 7.1 µM
inhibition [6]: > 95%
Activity (MDCK): Toxic
IC50 [7]: 0.4 µM

O=c1c(O)c(-c2ccc(O)cc2)oc2cc(O)cc(O)c12 [KAEMPFEROL]
inhibition [8]: > 95%
IC50 (Tyrosinase): 1 µM

C[C@H]1[C@H](C)CC[C@]2(C(=O)O)CC[C@]3(C)C(=CC[C@@H]4[C@@]5(C)CC[C@H](O)C(C)(C)[C@@H]5CC[C@]43C)[C@H]12
inhibition [9]: 45%

CC(C)=CCc1cc(-c2coc3cc(O)c(CC=C(C)C)c(O)c3c2=O)cc(O)c1O
IC50 (SW480 [1]): 6.5 µM
IC50 (MCF7 [2]): 6.6 µM
IC50 (HepG2 [3]): 4.4 µM
IC50 (A549 [5]): 6.4 µM
inhibition [6]: > 95%
Activity (MDCK): Toxic
IC50 [7]: 3 µM

COc1c(-c2ccc(O)c(CC=C(C)C)c2)oc2cc(O)cc(O)c2c1=O
IC50 (RAW264.7 [10]): 12.1 µM
inhibition at 10 µM (RAW264.7 [11]): > 50%
inhibition [6]: 85%

COc1c2c(cc(O)c1CC=C(C)C)OCC(c1ccc(O)cc1O)=C2
inhibition [8]: inactive
IC50 (RAW264.7 [10]): 8.1 µM
fold change (FC) [12]: 4.7
Activity (Influenza A virus): >30%
inhibition at 10 µM (RAW264.7 [11]): > 50%

COc1cc2occ(-c3ccc(O)cc3O)c(=O)c2c(O)c1CC=C(C)C
IC50 (Acetylcholinesterase [13]): 9.9 µM
inhibition (Acetylcholinesterase [4]): 83%

COc1c(CC=C(C)C)c(O)cc2c1C[C@H](c1ccc(O)c(CC=C(C)C)c1O)CO2 [LICORICIDIN]
IC50 (SW480 [1]): 7.1 µM
IC50 (MCF7 [2]): 5.2 µM
IC50 (HepG2 [3]): 0.3 µM
IC50 (Acetylcholinesterase [13]): 15.5 µM
inhibition (Acetylcholinesterase [4]): 82%
IC50 (A549 [5]): 6.9 µM
inhibition [6]: > 95%
Activity (MDCK): Toxic

COc1cc2c(c(OC)c1CC=C(C)C)C[C@H](c1ccc(O)cc1O)CO2 [GLYASPERIN D]
IC50 (SW480 [1]): 7.2 µM
inhibition [8]: > 95%
IC50 (MCF7 [2]): 6.7 µM
Activity (MCF7 [14]): 98%
IC50 (HepG2 [3]): 3.8 µM
Activity (A549 [15]): 25%
Activity (SW480 [16]): 78%
IC50 (Tyrosinase): 0.154 µM
Activity (HepG2 [17]): 99%
IC50 (A549 [5]): 12.9 µM

COc1c2c(cc3c1CCC(C)(C)O3)OC[C@@H](c1ccc(O)c(CCC(C)(C)O)c1O)C2
inhibition [18]: 76%

CC(C)(C)c1cc(O)ccc1O
fold change (FC) [12]: 1.51
fold change (FC) [19]: 4.34

CC(C)=CCc1c(O)cc2occ(-c3ccc(O)cc3O)c(=O)c2c1O [UNCINANONE A]
Activity [20]: Dose-dependent effect
fold change (FC) [12]: 6.68
Activity (Influenza A virus): >30%
Activity (HepG2 [21]): Toxic

COc1c(CC=C(C)C)c(O)cc2c1C[C@H](c1ccc(O)cc1O)CO2 [GLYASPERIN C]
inhibition [8]: > 95%
IC50 (Tyrosinase): 0.177 µM

COc1cc(/C=C/C(=O)CC(=O)/C=C/c2ccc(O)c(OC)c2)ccc1O [CURCUMIN]
IC50 (RAW264.7 [10]): 19.1 µM
inhibition at 20 µM (RAW264.7 [22]): 53%
inhibition at 10 µM (RAW264.7 [11]): 12%
